Results published in ChEMBL document CHEMBL1127574, “Design and synthesis of ellipticinium salts and 1,2-dihydroellipticines with high selectivities against human CNS cancers in vitro” (1994).

Key:
Type in all cases: functional
A549 [1] = assay: Tested in vitro for cytotoxicity in A549/ATCC cell lines; conditions: Homo sapiens
In short: (§1)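 Compounds dissolved in DMSO, then diluted 500-fold into aqueous medium. The resulting aqueous solutions or suspensions were added to the cultured human tumour cell lines, and the cells were exposed for 48 h. Growth was read colorimetrically in one of two ways: a metabolic assay in which viable cells reduce a tetrazolium salt to a formazan dye, or a protein stain for total cellular protein.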

NCI-H23 = assay: Tested in vitro for cytotoxicity in NCI-H23 cell line of Non-Small Cell Lung Cancer; conditions: Homo sapiens, read-out: Log TGI (converted); in short: as §1
SK-OV-3 = assay: Tested in vitro for cytotoxicity in SK-OV-3 cell line of Ovarian Cancer; conditions: Homo sapiens, read-out: Log TGI (converted)
In short: (§2)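 Compounds dissolved in DMSO and diluted 500-fold into aqueous medium; aliquots of the resulting solutions or suspensions added to cultured human tumor cells for 48 h. Growth read colorimetrically, either by tetrazolium reduction to formazan by viable cells or by protein staining of total cellular protein.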

EKVX = assay: Tested in vitro for cytotoxicity in EKVX cell line of Non-Small Cell Lung Cancer; conditions: Homo sapiens, read-out: Log TGI (converted)
In short: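 Compound DMSO solutions diluted 500-fold into aqueous medium; the resulting solutions or suspensions were added to cultured human tumor cells for 48 h. Growth was read colorimetrically, either by tetrazolium reduction to formazan by viable cells or by a protein stain for total cellular protein.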

UACC-257 = assay: Tested in vitro for cytotoxicity in UACC-257 cell line of Melanoma; conditions: Homo sapiens, read-out: Log TGI (converted); in short: as §2
SK-MEL-2 = assay: Tested in vitro for cytotoxicity in SK-MEL-2 cell line of Melanoma; conditions: Homo sapiens, read-out: Log TGI (converted); in short: as §1
HCT-15 = assay: Tested in vitro for cytotoxicity in HCT-15 cell line of Colon Cancer; conditions: Homo sapiens, read-out: Log TGI (converted); in short: as §1
CCRF-CEM = assay: Tested in vitro for cytotoxicity in CCRF-CEM cell line of Leukemia; conditions: Homo sapiens, read-out: Log TGI (converted); in short: as §1
CAKI-1 [2] = assay: Tested in vitro for cytotoxicity in CAKI-1 cell lines; conditions: Homo sapiens; in short: as §1
RPMI-8226 = assay: Tested in vitro for cytotoxicity in RPMI-8226 cell line of Leukemia; conditions: Homo sapiens, read-out: Log TGI (converted); in short: as §1
SK-MEL-5 = assay: Tested in vitro for cytotoxicity in SK-MEL-5 cell line of Melanoma; conditions: Homo sapiens, read-out: Log TGI (converted); in short: as §2
IGROV-1 = assay: Tested in vitro for cytotoxicity in IGROV1 cell line of Ovarian Cancer; conditions: Homo sapiens, read-out: Log TGI (converted); in short: as §1
ACHN = assay: Tested in vitro for cytotoxicity in ACHN cell line of Renal cancer; conditions: Homo sapiens, read-out: Log TGI (converted); in short: as §1
M14 = assay: Tested in vitro for cytotoxicity in M14 cell line of Melanoma; conditions: Homo sapiens, read-out: Log TGI (converted); in short: as §1
MOLT-4 = assay: Tested in vitro for cytotoxicity in MOLT-4 cell line of Leukemia; conditions: Homo sapiens, read-out: Log TGI (converted); in short: as §1
786-0 = assay: Tested in vitro for cytotoxicity in 786-0 cell line of Renal cancer; conditions: Homo sapiens, read-out: Log TGI (converted); in short: as §1
M19-MEL = assay: Tested in vitro for cytotoxicity in M19-MEL cell line of Melanoma; conditions: Homo sapiens, read-out: Log TGI (converted); in short: as §1
COLO 205 [3] = assay: Tested in vitro for cytotoxicity in COLO 205 cell line of Colon Cancer; conditions: Homo sapiens, read-out: Log TGI (converted); in short: as §1
RXF 631 = assay: Tested in vitro for cytotoxicity in RXF-631 cell line of Renal cancer; conditions: Homo sapiens, read-out: Log TGI (converted); in short: as §1
A549 [4] = assay: Tested in vitro for cytotoxicity in A549/ATCC cell line of Non-Small Cell Lung Cancer; conditions: Homo sapiens, read-out: Log TGI (converted); in short: as §1
SF-539 = assay: Tested in vitro for cytotoxicity in SF-539 cell line of CNS Cancer; conditions: Homo sapiens, read-out: Log TGI (converted); in short: as §1
HOP-62 = assay: Tested in vitro for cytotoxicity in HOP-62 cell line of Non-Small Cell Lung Cancer; conditions: Homo sapiens, read-out: Log TGI (converted); in short: as §1
DLD-1 = assay: Tested in vitro for cytotoxicity in DLD-1 cell line of Colon Cancer; conditions: Homo sapiens, read-out: Log TGI (converted); in short: as §1
K562 = assay: Tested in vitro for cytotoxicity in K-562 cell line of Leukemia; conditions: Homo sapiens, read-out: Log TGI (converted); in short: as §1
DMS-114 [5] = assay: Tested in vitro for cytotoxicity in DMS114 cell line of Small Cell Lung Cancer; conditions: Homo sapiens, read-out: Log TGI (converted); in short: as §1
HCC 2998 = assay: Tested in vitro for cytotoxicity in HCC2998 cell line of Colon Cancer; conditions: Homo sapiens, read-out: Log TGI (converted); in short: as §1
CAKI-1 [6] = assay: Tested in vitro for cytotoxicity in CAKI-1 cell line of Renal cancer; conditions: Homo sapiens, read-out: Log TGI (converted); in short: as §1
SF-295 = assay: Tested in vitro for cytotoxicity in SF-295 cell line of CNS Cancer; conditions: Homo sapiens, read-out: Log TGI (converted); in short: as §1
KM12 = assay: Tested in vitro for cytotoxicity in KM12 cell line of Colon Cancer; conditions: Homo sapiens, read-out: Log TGI (converted); in short: as §1
DMS-114 [7] = assay: Tested in vitro for cytotoxicity in DMS114 cell lines; conditions: Homo sapiens; in short: as §1
COLO 205 [8] = assay: Tested in vitro for cytotoxicity in COLO 205 cell lines; conditions: Homo sapiens; in short: as §1

## COc1ccc2[nH]c3c(C)c4cc[n+](C)cc4c(C)c3c2c1
A549 [1]
  GI50: 1.52 µM
NCI-H23
  TGI: 10 µM
SK-OV-3
  TGI: > 100 µM
EKVX
  TGI: 25.1 µM
UACC-257
  TGI: > 100 µM
SK-MEL-2
  TGI: 63.1 µM
HCT-15
  TGI: > 100 µM
CCRF-CEM
  TGI: > 100 µM
CAKI-1 [2]
  GI50: 48.2 µM
RPMI-8226
  TGI: > 100 µM
SK-MEL-5
  TGI: 20 µM
IGROV-1
  TGI: > 100 µM
ACHN
  TGI: > 100 µM
M14
  TGI: > 100 µM
MOLT-4
  TGI: > 100 µM
786-0
  TGI: 5.01 µM
M19-MEL
  TGI: 25.1 µM
COLO 205 [3]
  TGI: 39.8 µM
RXF 631
  TGI: > 100 µM
A549 [4]
  TGI: > 100 µM
SF-539
  TGI: 6.31 µM
HOP-62
  TGI: 6.31 µM
DLD-1
  TGI: > 100 µM
K562
  TGI: > 100 µM
DMS-114 [5]
  TGI: 6.31 µM
HCC 2998
  TGI: 63.1 µM
CAKI-1 [6]
  TGI: > 100 µM
SF-295
  TGI: 6.31 µM
KM12
  TGI: 25.1 µM
DMS-114 [7]
  GI50: 0.811 µM
COLO 205 [8]
  GI50: 2.4 µM
